Results published in ChEMBL document CHEMBL1128190, “Inhibition of E-selectin-, ICAM-1-, and VCAM-1-mediated cell adhesion by benzo[b]thiophene-, benzofuran-, indole-, and naphthalene-2-carboxamides: identification of PD 144795 as an antiinflammatory agent” (J Med Chem, 1995).

Tests used:
[1] = Cell adhesion measured using the inhibitory concentration against Human umbilical vein endothelial cell (HUVEC) activation, with Na51CrO4 as radioligand at 100 uM; type: functional
Summary of the method: (§1)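 Confluent second-passage HUVEC monolayers were stimulated with TNF-α (200 U/mL) for 4 h with or without compound at 100 μM, then washed. Fresh human neutrophils labelled with Na⁵¹CrO₄ (5 × 10⁵) were added for 30 min at 37 °C. Non-adherent cells were aspirated and adherent cells lysed in NH₄OH; lysates were γ-counted. Results are % inhibition of TNF-stimulated adherence, triplicate. IC50 came from linear regression at 33.3–1.0 μM.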

[2] = The compound was tested for inhibitory activity against vascular cell adhesion molecule (VCAM)-1 mediated cell adhesion in Human aortic endothelial cell culture, by using HAEC surface expression assay at 50 uM; type: functional
Summary of the method: (§2)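 Human aortic endothelial cells at confluence were incubated with TNF-α (250 U/mL) and compound (0.005% DMSO final) for 18 h, then formalin-fixed. Cells were probed with anti-VCAM-1 mAb (2 h, 37 °C), then biotin anti-mouse IgG+IgM F(ab)₂ (1 h), then [¹²⁵I]streptavidin (15 min, 4 °C). NaOH digests were counted.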

[3] = The compound was tested for inhibitory activity against intercellular adhesion molecule (ICAM)-1 mediated cell adhesion in Human umbilical endothelial cell culture, by using HUVEC surface expression assay.; type: functional, cell-based
Summary of the method: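 HUVECs were pretreated with compound for 30 min, then stimulated with TNF-α (140 U/mL final) for 4 h at 37 °C. Unstimulated background was subtracted and results given as % inhibition versus vehicle. IC50 came from linear regression; average of two triplicate assays.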

[4] = The compound was tested for inhibitory activity against intercellular adhesion molecule (ICAM)-1 mediated cell adhesion in Human aortic endothelial cell culture, by using HAEC surface expression assay at 50 uM; type: functional
Summary of the method: (§3)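 Confluent human aortic endothelial cells were incubated with TNF-α (250 U/mL) and compound (0.005% DMSO final) for 18 h. Cells were formalin-fixed and probed with anti-ICAM-1 mAb (2 h, 37 °C), then peroxidase anti-mouse IgG (1 h) and colour reagent (15 min). Read-out was OD414.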

[5] = The compound was tested for cell adhesion by measuring the inhibitory concentration against Human umbilical vein endothelial cell (HUVEC) activation, using Na51CrO4 as radioligand.; type: functional, cell-based
[6] = The compound was tested for inhibitory activity against E-Selectin mediated cell adhesion in Human umbilical endothelial cell culture, by using HUVEC surface expression assay.; type: functional, cell-based
Summary of the method: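 Confluent HUVECs were given compound 30 min before TNF-α (140 U/mL final), then incubated 4 h at 37 °C. Unstimulated background was subtracted and results given as % inhibition versus vehicle. IC50 came from linear regression; average of two assays, each in triplicate.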

[7] = The compound was tested for cell adhesion by measuring the inhibitory concentration against Human umbilical vein endothelial cell (HUVEC) activation, using calcein-AM as radioligand; type: functional, cell-based
[8] = The compound was tested for cell adhesion by measuring the inhibitory concentration against Human umbilical vein endothelial cell (HUVEC) activation, using calcein-AM as radioligand at 100 uM; type: functional
[9] = The compound was tested for cell adhesion by measuring the inhibitory concentration against Human umbilical vein endothelial cell (HUVEC) activation using neutrophils labelled with calcein-AM at 100 uM; type: functional
[10] = cell adhesion assay; measuring the inhibitory concentration against Human umbilical vein endothelial cell (HUVEC) activation, using Na51CrO4 as radioligand at 100 uM; type: functional; settings: in the assay text read “calcein-AM” for “Na51CrO4”
[11] = The compound was tested for cell adhesion by measuring the inhibitory concentration against Human umbilical vein endothelial cell (HUVEC) activation, using calcein-AM as radioligand at 33 uM; type: functional
[12] = Tested for cell adhesion by measuring the inhibitory concentration against Human umbilical vein endothelial cell (HUVEC) activation, using Na51CrO4 as radioligand at 100 uM; type: functional; summary of the method: as §1
[13] = The compound was tested for cell adhesion by measuring the inhibitory concentration against Human umbilical vein endothelial cell (HUVEC) activation, using Na51CrO4 as radioligand at 50 uM; type: functional
[14] = The compound was tested for cell adhesion by measuring the inhibitory concentration against Human umbilical vein endothelial cell (HUVEC) activation, using Na51CrO4 as radioligand at 100 uM; type: functional; summary of the method: as §1
[15] = The compound was tested for cell adhesion by measuring the inhibitory concentration against Human umbilical vein endothelial cell (HUVEC) activation, using Na51CrO4 as radioligand at 100 micro M; type: functional; summary of the method: as §1
[16] = Inhibitory activity against Human umbilical vein endothelial cell (HUVEC) activation, using Na51CrO4 as radioligand at 100 uM.; type: functional; summary of the method: as §1
[17] = The compound was tested for inhibitory activity against intercellular adhesion molecule (ICAM)-1 mediated cell adhesion in Human aortic endothelial cell culture, by using HAEC surface expression assay.; type: functional, cell-based; summary of the method: as §3
Rattus norvegicus = assay: Inhibitory activity against Mycobacterium-induced foot-pad edema(MFE); type: functional
[18] = The compound was tested for inhibitory activity against vascular cell adhesion molecule (VCAM)-1 mediated cell adhesion in Human aortic endothelial cell culture, by using HAEC surface expression assay.; type: functional, cell-based; summary of the method: as §2

With `CC(C)Oc1c(C(N)=O)sc2ccccc12` the inhibition at 100 µM [1] was 60%.

With `COc1ccc2ccc(C(N)=O)c(OC(C)C)c2c1` the inhibition at 50 µM [2] was 81%, the IC50 [3] was 5.2 µM and the inhibition at 50 µM [4] was 86%. For the same compound, the IC50 [5] was 11 µM and the IC50 [6] was 8.6 µM.

Work on `CC(C)Sc1c(C(N)=O)sc2ccc(O)cc12` yielded an IC50 [7] of 3.6 µM.

`COc1ccc2sc(C(N)=O)c(SCCCCC(=O)O)c2c1` gave an inhibition at 100 µM [8] of 37%.

For `CCNC(=O)c1oc2ccc(OC)cc2c1OC(C)C`, the inhibition at 100 µM [8] was under 4%.

For `COc1ccc2sc(C(=O)NC(C)C)c(OC(C)C)c2c1`, the inhibition at 100 µM [9] was 26%.

`COc1ccc2c(c1)c(OC)c(C(N)=O)[s+]2[O-]` (centres undefined) showed an inhibition at 100 µM [10] of 40%.

In the case of `CC(C)Sc1c(C(N)=O)sc2ccc(OCc3ccccc3)cc12`, the inhibition at 33 µM [11] is reported as 24%.

Work on `CNC(=O)c1sc2ccc(OC)cc2c1SC(C)C` yielded an inhibition at 33 µM [11] of 61%.

`CC(C)Oc1c(C(N)=O)oc2ccccc12` gave an inhibition at 100 µM [1] of 20%.

In the case of `COc1ccc2c(c1)c(OC(C)C)c(C(N)=O)n2C`, the inhibition at 50 µM [2] is reported as 84%, the IC50 [3] is reported as 3.7 µM and the inhibition at 50 µM [4] is reported as 92%. It also gave an IC50 [5] of 10 µM and an IC50 [6] of 9.2 µM.

Compound `COc1ccc2sc(C(N)=O)c(OC(C)(C)C)c2c1` has an inhibition at 100 µM [12] of 97%.

`CC(C)OC1=C(C(N)=O)S(=O)(=O)c2ccc(O)cc21` showed an inhibition at 50 µM [13] of under 4%.

`Cc1ccc2sc(C(N)=O)c(OC(C)C)c2c1` showed an inhibition at 100 µM [1] of 61%.

`COc1ccc2sc(C(N)=O)c(SCC(=O)O)c2c1` showed an inhibition at 33 µM [11] of 7%.

With `COc1ccc2sc(C(=O)NCC(=O)O)c(OC(C)C)c2c1` the inhibition at 100 µM [1] was under 4%.

In the case of `CC(C)Oc1c(C(N)=O)sc2ccc(OCc3ccccc3)cc12`, the inhibition at 100 µM [1] is reported as under 4%.

Compound `CNC(=O)c1c(OC(C)C)c2cc(OC)ccc2[s+]1[O-]` (centres undefined) has an inhibition at 100 µM [14] of 43%.

Compound `COc1ccc2sc(C(N)=O)c(Sc3ccccc3)c2c1` has an inhibition at 100 µM [1] of 48%.

Compound `COCn1c(C(N)=O)c(OC(C)C)c2cc(OC)ccc21` has an IC50 [5] of 34 µM.

With `CCNC(=O)c1sc2ccc(OC)cc2c1OC(C)C` the Inhibition [15] was 64%.

Compound `COc1ccc2sc(C(N)=O)c(SC(C)C)c2c1` has an IC50 [5] of 12 µM.

With `COc1ccc2c(c1)c(OC(C)C)c(C(=O)NC(C)C)[s+]2[O-]` (centres undefined) the inhibition at 100 µM [14] was 8%.

For `COc1ccc2sc(C(N)=O)c(OC)c2c1`, the inhibition at 100 µM [1] was 60%.

With `COc1ccc2sc(C(=O)Nc3cccc(C(=O)O)c3)c(OC(C)C)c2c1` the inhibition at 100 µM [1] was 28%.

`COc1ccc2c(c1)c(Oc1ccccc1)c(C(N)=O)[s+]2[O-]` (centres undefined) showed an inhibition at 100 µM [16] of 15%.

In the case of `COc1ccc2ccc(C(=O)Nc3ccccc3)c(OC(C)C)c2c1`, the inhibition at 100 µM [1] is reported as under 4%.

`COc1ccc2c(c1)c(OC(C)C)c(C(N)=O)[s+]2[O-]` (centres undefined) gave an IC50 [17] of 10 µM, an IC50 [3] of 4 µM and an ID40 (Rattus norvegicus) of 10.9 mg/kg. It also gave an IC50 [18] of 4 µM, an IC50 [5] of 8.7 µM and an IC50 [6] of 6.6 µM.

With `COc1cccc2c(OC(C)C)c(C(N)=O)sc12` the inhibition at 50 µM [13] was 35%, the inhibition at 50 µM [2] was under 4% and the inhibition at 50 µM [4] was 21%.
